{
  "source": "ChEMBL document CHEMBL4270555",
  "about": "“Synthesis and biological evaluation of magnolol derivatives as melatonergic receptor agonists with potential use in depression” (Eur J Med Chem, 2018)",
  "key": {"[1]": {"target": "Melatonin receptor type 1A (Homo sapiens, UniProt P48039)", "sequence (P48039 whole entry)": "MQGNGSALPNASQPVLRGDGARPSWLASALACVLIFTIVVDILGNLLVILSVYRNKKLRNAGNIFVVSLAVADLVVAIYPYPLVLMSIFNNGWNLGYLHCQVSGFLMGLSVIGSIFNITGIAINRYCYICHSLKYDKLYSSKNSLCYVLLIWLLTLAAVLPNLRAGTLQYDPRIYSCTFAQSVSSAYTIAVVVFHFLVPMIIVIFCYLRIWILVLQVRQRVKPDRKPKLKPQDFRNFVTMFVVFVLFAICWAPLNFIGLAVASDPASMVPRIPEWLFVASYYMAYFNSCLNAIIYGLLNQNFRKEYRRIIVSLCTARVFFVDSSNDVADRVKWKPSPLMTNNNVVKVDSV", "test": "Agonist activity at human MT1 receptor expressed in HEK293 cells at 1 mM after 24 hrs by Fluo-8 dye-based calcium assay relative to control", "format": "functional, cell-based", "how_it_was_run": "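Fluo-8 calcium assay in HEK293 cells stably expressing human MT1 or MT2, seeded 4×10^4/well and incubated 24 h. Compounds tested at 1.00 mM, agomelatine positive control at 3.33 µM; fluorescence at ex 485/em 525 nm. Agonism expressed as mean ± SD, n = 3.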"}, "Mus musculus [2]": {"test_system": "Mus musculus", "test": "Effect on 5-hydroxytryptamine level in Kunming mouse hippocampus at 40 mg/kg, po treated for 7 days by HPLC-ECD analysis", "format": "functional, organism-based", "how_it_was_run": "(§1)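 Male Kunming mice (18–20 g) given vehicle or 40 mg/kg for 7 days, then killed by cervical dislocation. Frontal cortex, hippocampus, striatum, hypothalamus and thalamus dissected on ice, homogenized in ice-cold 0.2 M perchloric acid with 0.1 mM EDTA, centrifuged 15,000 rpm, 20 min, 4 °C. Supernatant analysed by HPLC-ECD at +0.50 V; phosphate/octanesulfonate mobile phase pH 3.0 with 12% methanol. Levels in ng/g, mean ± SEM.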"}, "Mus musculus [3]": {"test_system": "Mus musculus", "test": "Effect on 5-hydroxytryptamine level in Kunming mouse hypothalamus at 40 mg/kg, po treated for 7 days by HPLC-ECD analysis", "format": "functional, organism-based", "how_it_was_run": "as §1"}, "Mus musculus [4]": {"test_system": "Mus musculus", "test": "Increase in 4-hydroxy-3-methoxyphenylacetic acid level in Kunming mouse hypothalamus at 40 mg/kg, po treated for 7 days by HPLC-ECD analysis", "format": "functional, organism-based", "how_it_was_run": "as §1"}, "[5]": {"test": "Drug metabolism in Sprague-Dawley rat urine assessed as 5'-(1-hydroxyallyl)-5-(1-hydroxypropyl)-2'-((2S,3R,4S,5S,6R)-3,4,5-trihydroxy-6-(hydroxymethyl)tetrahydro-2H-pyran-2-yloxy)biphenyl-2-yl hydrogen sulfate formation at 100 mg/kg, po by UPLC-IT-TOF-MS analysis", "format": "ADME, organism-based", "conditions": "in vivo", "how_it_was_run": "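Male/unspecified SD rats (n = 6) housed individually in metabolic cages, dosed orally at 100.0 mg/kg; controls given 0.5% CMC-Na orally. Plasma, urine and faeces collected. LC-IT-TOF-MS on C18 column at 30 °C, formic acid (0.05%) water/acetonitrile gradient 5–100% B over 18 min, 0.2 mL/min; positive and negative ion modes with automatic MS/MS.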"}, "[6]": {"test": "Drug metabolism in Sprague-Dawley rat feces assessed as 2'-hydroxy-5'-(1-hydroxyallyl)-5-propylbiphenyl-2-yl hydrogen sulfate formation at 100 mg/kg, po by UPLC-IT-TOF-MS analysis", "format": "ADME, organism-based", "conditions": "in vivo", "how_it_was_run": "(§2)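 Rats (n = 6) housed in metabolic cages received 100.0 mg/kg orally; controls received 0.5% CMC-Na. Plasma, urine and faeces were collected and analyzed by LC-IT-TOF-MS on a C18 column at 30 °C. Gradient 5–100% acetonitrile with 0.05% formic acid over 18 min at 0.2 mL/min; positive and negative ion MS/MS.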"}, "[7]": {"test": "Drug metabolism in Sprague-Dawley rat feces assessed as 5'-acryloyl-2'-hydroxy-5-propionylbiphenyl-2-yl hydrogen sulfate formation at 100 mg/kg, po by UPLC-IT-TOF-MS analysis", "format": "ADME, organism-based", "conditions": "in vivo", "how_it_was_run": "as §2"}, "[8]": {"test": "Drug metabolism in Sprague-Dawley rat feces assessed as 2S,3S,4S,5R,6S)-6-(5,5'-diallyl-2'-((2S,3R,4S,5S,6R)-3,4,5-trihydroxy-6-(hydroxymethyl)tetrahydro-2H-pyran-2-yloxy)biphenyl-2-yloxy)-3,4,5-trihydroxytetrahydro-2H-pyran-2-carboxylic acid formation at 100 mg/kg, po by UPLC-IT-TOF-MS analysis", "format": "ADME, organism-based", "conditions": "in vivo", "how_it_was_run": "as §2"}, "[9]": {"test": "Drug metabolism in Sprague-Dawley rat feces assessed as 1-(5'-allyl-2'-hydroxy-6-((2S,3R,4S,5S,6R)-3,4,5-trihydroxy-6-(hydroxymethyl)tetrahydro-2H-pyran-2-yloxy)biphenyl-3-yl)prop-2-en-1-one formation at 100 mg/kg, po by UPLC-IT-TOF-MS analysis", "format": "ADME, organism-based", "conditions": "in vivo", "how_it_was_run": "as §2"}, "[10]": {"test": "Drug metabolism in Sprague-Dawley rat plasma assessed as (2S,3R,4S,5S,6R)-2-(5,5'-diallyl-2'-methoxybiphenyl-2-yloxy)-6-(hydroxymethyl)tetrahydro-2H-pyran-3,4,5-triol formation at 100 mg/kg, po by UPLC-IT-TOF-MS analysis", "format": "ADME, organism-based", "conditions": "in vivo", "how_it_was_run": "as §2"}, "[11]": {"test": "Drug metabolism in Sprague-Dawley rat feces assessed as (2S,3S,4S,5R,6S)-6-(5,5'-diallyl-2'-methoxybiphenyl-2-yloxy)-3,4,5-trihydroxytetrahydro-2H-pyran-2-carboxylic acid formation at 100 mg/kg, po by UPLC-IT-TOF-MS analysis", "format": "ADME, organism-based", "conditions": "in vivo", "how_it_was_run": "as §2"}},
  "note": "Activity calls are given as the source filed them. The rule behind the calls is not given here.",
  "data": [
    {"compound": "C=CCc1ccc(O)c(-c2cc(CC=C)ccc2O[C@@H]2O[C@H](CO)[C@@H](O)[C@H](O)[C@H]2O)c1", "values": [
      {"measurement": "Activity", "setting": "[1]", "result": 108, "unit": "%"},
      {"measurement": "Activity", "setting": "Mus musculus [2]", "result": "inactive"},
      {"measurement": "Activity", "setting": "Mus musculus [3]", "result": "inactive"},
      {"measurement": "Activity", "setting": "Mus musculus [4]", "result": "Active"},
      {"measurement": "Drug metabolism", "setting": "[5]", "result": "Metabolite_Detected"},
      {"measurement": "Drug metabolism", "setting": "[6]", "result": "Metabolite_Detected"},
      {"measurement": "Drug metabolism", "setting": "[7]", "result": "Metabolite_Notdetected"},
      {"measurement": "Drug metabolism", "setting": "[8]", "result": "Metabolite_Detected"},
      {"measurement": "Drug metabolism", "setting": "[9]", "result": "Metabolite_Notdetected"},
      {"measurement": "Drug metabolism", "setting": "[10]", "result": "Metabolite_Detected"},
      {"measurement": "Drug metabolism", "setting": "[11]", "result": "Metabolite_Notdetected"}
    ]}
  ]
}
